Screening data from PubChem.
esBAF inh = Bmi1 luciferase reporter increase in mESCs, primary screen, esBAF inhibitor project, mouse ES cells, Bmi1 luciferase knock-in, single point; 24 h; 100% = twice the neutral-well signal; reporter increase, % at 12.5 µM; AID 602393, 2012; 2% of 350,000 active; in the data active = activation above about 40%; inconclusive = no clear call, values can overlap the other calls;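 note: a rise in the Bmi1 reporter signal indicates esBAF inhibition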
HIV Env fusion = inhibitors of HIV-1 Env-driven cell-cell fusion, primary screen, HeLa-JRFL effector, CEM21 target cells, luciferase | inhibition, % at 12.3 µM | 1.1% of 360,000 active | AID 651610, 2012;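 active = mean replicate inhibition score of at least 50 and every replicate individually at or above 50; inconclusive = only one of the two criteria met; inactive = mean below 50 and not all replicates reaching 50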
ERAP1 inh = human ERAP1 aminopeptidase inhibitors, primary screen, biochemical, single point, plate reader; 0.15% of 340,000 active; inhibition, % at 10.7 µM; recombinant ERAP1, Leu-AMC fluorescence, 60 min;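 active = mean replicate inhibition of at least 30%, or all replicates individually reaching that 30% level; inactive = mean below 30% and not every replicate reaching it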
Target sequence (Q9NZ08 whole entry, looked up): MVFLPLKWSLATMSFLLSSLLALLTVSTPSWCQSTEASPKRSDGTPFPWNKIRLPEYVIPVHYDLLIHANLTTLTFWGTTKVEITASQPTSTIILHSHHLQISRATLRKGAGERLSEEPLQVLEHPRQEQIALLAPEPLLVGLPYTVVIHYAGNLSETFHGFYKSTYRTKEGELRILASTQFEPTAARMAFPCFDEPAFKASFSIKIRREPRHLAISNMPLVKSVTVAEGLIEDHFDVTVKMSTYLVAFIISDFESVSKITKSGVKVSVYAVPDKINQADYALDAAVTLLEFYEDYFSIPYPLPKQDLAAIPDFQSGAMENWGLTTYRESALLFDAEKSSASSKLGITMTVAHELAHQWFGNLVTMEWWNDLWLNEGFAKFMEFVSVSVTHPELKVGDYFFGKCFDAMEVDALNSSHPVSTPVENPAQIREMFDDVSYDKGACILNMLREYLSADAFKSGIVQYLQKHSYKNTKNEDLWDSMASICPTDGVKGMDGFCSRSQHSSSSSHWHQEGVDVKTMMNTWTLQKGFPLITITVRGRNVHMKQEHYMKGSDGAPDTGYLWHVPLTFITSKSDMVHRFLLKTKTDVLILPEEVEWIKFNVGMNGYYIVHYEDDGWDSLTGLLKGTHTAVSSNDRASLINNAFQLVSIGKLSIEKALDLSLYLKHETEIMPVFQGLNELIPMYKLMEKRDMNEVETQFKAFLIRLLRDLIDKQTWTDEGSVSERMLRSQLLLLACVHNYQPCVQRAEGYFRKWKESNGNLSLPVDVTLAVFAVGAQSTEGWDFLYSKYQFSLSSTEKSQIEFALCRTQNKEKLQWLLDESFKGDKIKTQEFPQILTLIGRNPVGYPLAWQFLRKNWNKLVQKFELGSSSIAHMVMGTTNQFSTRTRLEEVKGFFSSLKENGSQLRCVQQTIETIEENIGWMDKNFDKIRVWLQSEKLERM
Cneo AK release = Cryptococcus neoformans cell lysis inducers, primary screen, AK release luminescence, single concentration; C. neoformans lysis, adenylate kinase release luminescence, 4 h; normalised: neutral wells 0, clomiphene wells 100; lysis activity, % at 15 µM; 0.2% of 360,000 active;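 active = mean lysis activity across replicates of at least 80%, whatever share of replicates individually reach that level; inactive = mean lysis activity below 80%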
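read-out = cell lysis signal | test system = log-phase Cryptococcus neoformans yeast cells | input = cells at 5 × 10^6 per mL | medium = fresh YPD growth medium | signal = luminescent adenylate kinase detection reagent | timing = 4 h at 37 °C static, read 1 h later | dosing = single dose | controls = Clomiphene as positive lysis control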
Wnt bcat act = Wnt/beta-catenin pathway activators, primary screen, cell-based, plate reader, single point; activation, % at 9.35 µM; Wnt/beta-catenin reporter cell assay, activator; 1.2% of 300,000 active; AID 743398, 2014; in the data active = activation above about 30%, passing the limit was not always enough; inconclusive = no clear call, values can overlap the other calls
MITF act = activators of MITF-driven TRPM1 promoter reporter, primary screen, cell-based, SK-MEL-5, luciferase, single point. SK-MEL-5 TRPM1-promoter luciferase, 24 h; % of positive control, neutral wells = 0. activation, % at 12.5 µM. 0.75% of 300,000 active;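 active = mean activation of at least 80% with every replicate also reaching 80%; inconclusive = mean reaches 80% but some replicate falls short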
Each line names hits and unclear results; the compound was inactive in the other large screens; ! = repeats disagree; [ ] = remark or other dose. Compounds with a hit are over-represented: about 3.5% of the library has one in this group of screens.

Cc1cccc(-c2nnc(NC(=O)c3ccco3)s2)c1	esBAF inh 59
CC(C)CC[n+]1ccccc1/C=C/c1ccc(N(C)C)cc1	HIV Env fusion 60.6
Cc1nn(C(C)(C)C)c(C)c1/C=N/OC(=O)Nc1ccc(Cl)c(Cl)c1	HIV Env fusion 64.8 (no result: esBAF inh, ERAP1 inh, MITF act)
CCCNC(=O)N1C[C@H](O)COC[C@H]2O[C@@H](CC(=O)OC)CC[C@@H]21	none (no result: HIV Env fusion, Wnt bcat act, MITF act)
COC(=O)[C@@H](Cc1c[nH]c2ccccc12)NC(=O)c1ccc2c(c1)OCO2	esBAF inh 68, Wnt bcat act 38
O=C(Nc1nnc(C2CC2)s1)c1cc2ccccc2o1	esBAF inh 46, Wnt bcat act inconclusive
O=C(c1cc([N+](=O)[O-])ccc1Cl)N1CCc2ccccc21	none (no result: MITF act)
CCOc1ccc(-c2cc(C(=O)NC3CCCCC3)[nH]n2)c(C)c1	esBAF inh 57 (no result: MITF act)
C[C@@H]1CCCCO[C@@H](CN(C)C(=O)Nc2ccc3c(c2)OCO3)[C@H](C)CN([C@@H](C)CO)C(=O)c2cc(NS(=O)(=O)c3cn(C)cn3)ccc2O1	none (no result: Wnt bcat act, MITF act)
CC(C)N(Cc1nccn1C)C(=O)CCc1nnc(CCCc2ccccc2)o1	Wnt bcat act 69.0 (no result: esBAF inh, Cneo AK release)
O=C(NC1CCCC1)N[C@@H]1C=C[C@H](CC(=O)N2CCOCC2)O[C@@H]1CO	none (no result: Wnt bcat act, MITF act)
CSc1ccccc1OCc1cc(C(=O)NC(C)c2cnn(C)c2)no1 (stereo unspecified)	esBAF inh 53.9
CC(=O)Nc1cc(C)nn1-c1nc2ccccc2s1	none (no result: esBAF inh, Cneo AK release)
O=C(O)C/C(=C\c1cc(Br)cs1)c1nc2ccccc2o1	esBAF inh 82.8
O=C(COC(=O)COc1ccc(Cl)cc1Br)NC1CCCCCC1	none
N#CCC(=O)Nc1ccc(C(=O)OCC(=O)NCc2ccc3c(c2)OCO3)cc1	none (no result: HIV Env fusion, Cneo AK release)
Cc1cc(C(=O)CN2C(=O)c3ccccc3S2(=O)=O)c(C)n1CC1CCCO1 (stereo unspecified)	HIV Env fusion 115 (no result: ERAP1 inh, Wnt bcat act, MITF act)
Cc1nn(C)cc1NC(=O)C[C@@H]1CC[C@H]2[C@H](COc3ccc(NC(=O)C4CCC4)cc3C(=O)N2C)O1	none (no result: ERAP1 inh, Cneo AK release, Wnt bcat act, MITF act)
O=c1nc(N/N=C/c2c[nH]c3ccccc23)cn[nH]1	Wnt bcat act 41 (no result: esBAF inh, Cneo AK release)
CCCn1c(=O)c(C(=O)Nc2ccccc2N)c(O)c2ccccc21	esBAF inh 43.0 (no result: MITF act)
CCC(=O)N1CC2(C1)[C@@H](c1ccccc1)[C@@H](CO)N2Cc1ccccc1OC	none (no result: esBAF inh, HIV Env fusion, Cneo AK release, Wnt bcat act, MITF act)
O=C(Nc1ccccc1Cl)OC1CCCCC1	esBAF inh 56.1
CCCNC(=O)C[C@@H]1CC[C@H]2[C@@H](COC[C@@H](O)CN2CC2CCCCC2)O1	none (no result: HIV Env fusion, Wnt bcat act, MITF act)
Cc1cccc(NC(=S)NC(=O)c2oc3ccccc3c2C)n1	esBAF inh 49
Clc1ccccc1-c1csc(Nc2cccnc2)n1	esBAF inh 63.1
Cc1noc(C)c1NC(=O)N(C)C[C@@H]1OCCCC[C@@H](C)Oc2ccc(N(C)C)cc2C(=O)N([C@H](C)CO)C[C@@H]1C	none (no result: ERAP1 inh, Cneo AK release, Wnt bcat act, MITF act)
CC(C)(C)c1ccc(/C=C/C(=O)Nc2cccnc2)cc1	Wnt bcat act 31.0, MITF act 108.5 (no result: Cneo AK release)
CCc1nc2c(OCc3ccc(C(F)(F)F)cc3)cccn2c1N(C=O)Cc1ccc(OC)cc1	HIV Env fusion 56.1 (no result: MITF act)
C[C@@H]1CN([C@H](C)CO)C(=O)c2cccc(NC(=O)c3ccc(-c4nccs4)cc3)c2O[C@H]1CN(C)S(=O)(=O)c1cn(C)cn1	none (no result: Wnt bcat act, MITF act)
Clc1ccc(OCCOCCNCc2ccccc2)cc1Cl	HIV Env fusion 55.5 (no result: MITF act)
COc1ccc(NC(=O)N(C)C[C@H]2OCCCC[C@H](C)Oc3ccc(NC(=O)C4CCCCC4)cc3C(=O)N([C@@H](C)CO)C[C@@H]2C)cc1	Cneo AK release 90 (no result: Wnt bcat act, MITF act)
Cc1ccccc1C(=O)Nc1ccc(Br)cn1	esBAF inh inconclusive, MITF act 96 (no result: HIV Env fusion, ERAP1 inh, Wnt bcat act)
Nc1ccc(O)cc1C(=O)OCC(=O)c1ccc(C2CCCCC2)cc1	HIV Env fusion 84 (no result: esBAF inh, ERAP1 inh, Cneo AK release)
COc1ccc(NC(=O)N(C)C[C@H]2OCCCC[C@@H](C)Oc3ccc(N(C)C)cc3C(=O)N([C@@H](C)CO)C[C@@H]2C)cc1	none (no result: Wnt bcat act, MITF act)
COc1ccc(/C(N)=N/OC(=O)COc2ccccc2Cl)cc1	esBAF inh 49
O=C(N/N=C/c1ccc2cccnc2c1)c1nc2ccccc2c(=O)[nH]1	esBAF inh 45.8
Cc1cccc(-c2ncc(S(=O)(=O)C(C)(C)C)c(N)n2)c1	esBAF inh 68, Wnt bcat act 35, MITF act 94 (no result: Cneo AK release)
COc1ccc2c(c1)OC[C@H]1[C@H]2N2C(=O)CN(CC3CCCO3)C(=O)[C@@]2(C)[C@H]1c1ccccc1 (stereo partly specified)	none (no result: ERAP1 inh)
O=C(C[C@@H]1CC[C@H]2[C@@H](COC[C@H](O)CN2Cc2cccc(F)c2)O1)NCc1ccncc1	none (no result: Wnt bcat act, MITF act)
COc1ccc(-c2csc(NC(=O)c3c(C)noc3C)n2)cc1	esBAF inh 48
Cc1ccccc1OCC(=O)O/N=C(\N)c1ccncc1	esBAF inh 58
COc1ccc(S(=O)(=O)n2ccc(-c3ccc(OCCN(C)c4ccccn4)cc3)n2)cc1	HIV Env fusion 75 (no result: ERAP1 inh, MITF act)
CN(C)CCN1C(=O)C(=O)/C(=C(/O)c2ccc3c(c2)OCCO3)C1c1ccccn1 (stereo unspecified)	Wnt bcat act 37 (no result: Cneo AK release)
N#C/C(=C\c1ccc(OCc2cccc(C(=O)O)c2)cc1)C(=O)NCc1ccco1	Wnt bcat act 38.8 (no result: esBAF inh, ERAP1 inh, Cneo AK release)
O=C1C=C(c2ccc(-c3ccccc3)cc2)C[C@@H](c2ccc(F)cc2)C1	none (no result: ERAP1 inh)
COc1ccccc1C(=O)NNC(=O)C12CC3CC(CC(C3)C1)C2	none
CCCNC(=O)N1CC2(CN(CC3CC3)C2)c2c(n(C)c3cc(OC)ccc23)[C@H]1CO	none (no result: esBAF inh, HIV Env fusion, Cneo AK release, Wnt bcat act, MITF act)
C[C@H](CO)N1C[C@H](C)[C@@H](CN(C)S(=O)(=O)c2cn(C)cn2)OCCCC[C@H](C)Oc2ccc(NS(=O)(=O)c3ccccc3)cc2C1=O	none (no result: Wnt bcat act, MITF act)
O=C1C=C(c2ccc(C(=O)O)cc2)C[C@@H](c2ccc(F)cc2)C1	esBAF inh 45.3
Cc1noc(C)c1NC(=O)Nc1cccc2c1O[C@H](CN(C)C(=O)Nc1ccc(C(F)(F)F)cc1)[C@H](C)CN([C@@H](C)CO)C2=O	none (no result: ERAP1 inh, Wnt bcat act, MITF act)
CN(C)c1ccc(NC(=O)Cn2cc3c(n2)CCCC3)cc1	esBAF inh 44 (no result: ERAP1 inh)
C[C@H](CO)N1C[C@H](C)[C@H](CN(C)C(=O)Nc2ccc(F)cc2)Oc2ccc(NC(=O)Nc3ccc4c(c3)OCO4)cc2CC1=O	none (no result: ERAP1 inh, Wnt bcat act, MITF act)
COc1ccc(NC(=O)Nc2ccc3c(c2)C(=O)N([C@@H](C)CO)C[C@@H](C)[C@H](CN(C)S(=O)(=O)c2ccc(C)cc2)O3)cc1	none (no result: Wnt bcat act, MITF act)
CO[C@H](CN(C)C(=O)C1CCOCC1)[C@@H](C)CN(C(=O)Nc1ccc(F)cc1)[C@H](C)CO	none (no result: HIV Env fusion, Wnt bcat act, MITF act)
CC(C)NC(=O)N1CC2(C1)[C@H](c1ccccc1)[C@@H](CO)N2Cc1cccnc1	none (no result: esBAF inh, HIV Env fusion, Cneo AK release, Wnt bcat act, MITF act)
CO/N=C/c1ccc(N2CCN(C(=O)c3cccc(C(F)(F)F)c3)CC2)c([N+](=O)[O-])c1	HIV Env fusion 68 (no result: Cneo AK release, MITF act)
